What was measured:
[1] = target: T1, 5-hydroxytryptamine receptor 1A (Homo sapiens, UniProt P08908); experiment: In vitro effective concentration required to inhibit forskolin-stimulated cAMP levels in HA7 cells expressing human 5-HT1A receptor; assay type: functional, cell-based
T1 sequence (P08908 whole entry): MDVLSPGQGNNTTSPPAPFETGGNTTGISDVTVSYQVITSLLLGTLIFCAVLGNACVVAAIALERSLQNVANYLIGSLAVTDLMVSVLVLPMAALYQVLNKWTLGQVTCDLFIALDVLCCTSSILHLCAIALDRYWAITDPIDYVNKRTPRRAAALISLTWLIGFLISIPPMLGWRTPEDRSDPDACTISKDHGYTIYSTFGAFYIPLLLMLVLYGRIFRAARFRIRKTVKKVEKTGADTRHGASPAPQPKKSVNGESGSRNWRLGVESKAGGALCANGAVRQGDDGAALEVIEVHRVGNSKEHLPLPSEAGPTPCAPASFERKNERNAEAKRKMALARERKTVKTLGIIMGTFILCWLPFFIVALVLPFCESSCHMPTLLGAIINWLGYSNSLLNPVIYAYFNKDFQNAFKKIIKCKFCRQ
Summary of the method: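 HeLa HA7 cells stably expressing human 5-HT1A, at 80–90% confluency, antibiotic-free for 24 h. Preincubated 10 min at RT in DMEM/10 mM Hepes, then drug at 0.1 nM–100 µM with 100 µM forskolin and 100 µM IBMX for 10 min at RT. Stopped with 0.1 N HCl; cAMP by radioimmunoassay as % of forskolin control; pEC50.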

Rattus norvegicus [2] = experiment: Effective intraperitoneal dose in vivo in rat after 15 mins to induce lower lip retraction; assay type: functional; conditions: ip, 0.25 h
Summary of the method: (§1)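 Observed in 10 min windows centred 15 and 60 min post-dose, 10 s each minute, scoring lower lip retraction present or absent (0–10).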

Rattus norvegicus [3] = experiment: Induction of lower lip retraction in rat 60 min after administration, effective peroral dose determined in vivo; assay type: functional; conditions: po, 1 h; summary of the method: as §1
[4] = target: T2, 5-hydroxytryptamine receptor 1A (Rattus norvegicus, UniProt P19327); experiment: Binding affinity towards 5-hydroxytryptamine 1A receptor in rat cortex using [3H]8-OH-DPAT as a radioligand
T2 sequence (P19327 whole entry): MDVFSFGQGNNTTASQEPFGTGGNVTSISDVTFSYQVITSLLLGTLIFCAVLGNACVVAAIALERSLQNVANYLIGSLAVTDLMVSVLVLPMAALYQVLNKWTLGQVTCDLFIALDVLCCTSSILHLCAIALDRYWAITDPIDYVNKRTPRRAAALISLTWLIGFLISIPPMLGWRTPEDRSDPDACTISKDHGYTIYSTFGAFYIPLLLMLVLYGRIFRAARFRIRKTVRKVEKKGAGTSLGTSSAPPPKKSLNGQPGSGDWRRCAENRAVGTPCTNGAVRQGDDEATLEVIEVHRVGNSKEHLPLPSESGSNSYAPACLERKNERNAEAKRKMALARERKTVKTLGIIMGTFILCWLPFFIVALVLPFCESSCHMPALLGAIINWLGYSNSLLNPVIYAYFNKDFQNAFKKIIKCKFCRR
Summary of the method: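 Rat tissue membranes, competition against radioligand at 23 °C. Nonspecific binding: 5-HT for 5-HT1A (30 min), (+)-butaclamol for D2 (60 min), phentolamine for α1 (30 min). Tris HCl 50 mM pH 7.4 buffers. Filtration through glass-fibre filters, then scintillation counting. Run in triplicate; IC50 by nonlinear regression; Ki by Cheng–Prusoff; mean pKi of three determinations.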

Row | EC50 [1] | Ki [4] | Structure (SMILES) | ED50 (Rattus norvegicus [2]) | ED50 (Rattus norvegicus [3])
1 | 2.75 nM | 2.19 nM | Cc1ccc(CNCC2(F)CCN(C(=O)c3ccc(F)c(Cl)c3)CC2)nc1-c1cc[nH]n1 | 0.32 mg/kg | 0.89 mg/kg
2 | – | 5.13 nM | O=C(c1ccc(Cl)c(Cl)c1)N1CCC(F)(CNCc2ccccn2)CC1 | 0.11 mg/kg | –
3 | – | 15.1 nM | O=C(c1ccc(Cl)c(Cl)c1)N1CCC(CNCc2ncccc2F)CC1 | – | –
4 | 30.9 nM | – | O=C(c1ccc(Cl)c(Cl)c1)N1CCC(CNCc2cccc(-n3cccn3)n2)CC1 | – | –
5 | 5.25 nM | – | O=C(c1ccc(Cl)c(Cl)c1)N1CCC(CNCc2cccc(-c3ccco3)n2)CC1 | – | –
6 | 14.8 nM | 0.447 nM | Cc1ccc(CNCC2(F)CCN(C(=O)c3ccc(F)c(Cl)c3)CC2)nc1-n1cccn1 | 0.32 mg/kg | 1.3 mg/kg
7 | 5.75 nM | – | O=C(c1ccc(Cl)c(Cl)c1)N1CCC(CNCc2cccc(-c3cccs3)n2)CC1 | – | –
8 | 7.08 nM | – | O=C(c1ccc(Cl)c(Cl)c1)N1CCC(CNCc2cccc(N3CCC3)n2)CC1 | – | –
9 | 8.32 nM | 0.148 nM | CCNc1nc(CNCC2(F)CCN(C(=O)c3ccc(F)c(Cl)c3)CC2)ccc1C | 0.08 mg/kg | 0.45 mg/kg
10 | – | 37.2 nM | CC1(CNCc2cccc(-n3cccn3)n2)CCN(C(=O)c2ccc(Cl)c(Cl)c2)CC1 | – | –
11 | 269 nM | 6.03 nM | O=C(c1ccc(Cl)c(Cl)c1)N1CC=C(CNCc2cccc(-n3cccn3)n2)CC1 | – | –
12 | 12.3 nM | 0.49 nM | O=C(c1ccc(F)c(Cl)c1)N1CCC(F)(CNCc2cccc(-n3cccn3)n2)CC1 | 0.32 mg/kg | 1.3 mg/kg
13 | – | 30.2 nM | COC1(CNCc2cccc(-n3cccn3)n2)CCN(C(=O)c2ccc(Cl)c(Cl)c2)CC1 | – | –
14 | 33.1 nM | 0.562 nM | Cc1cc(CNCC2(F)CCN(C(=O)c3ccc(F)c(Cl)c3)CC2)nc(N(C)C)c1 | 0.32 mg/kg | 0.89 mg/kg
15 | 13.2 nM | – | CCNc1cccc(CNCC2(F)CCN(C(=O)c3ccc(F)c(Cl)c3)CC2)n1 | 0.11 mg/kg | 0.32 mg/kg
16 | 5.01 nM | – | O=C(c1ccc(Cl)c(Cl)c1)N1CCC(CNCc2cccc(-c3nccs3)n2)CC1 | – | –

Row | EC50 [1] | Ki [4] | Structure (SMILES) | ED50 (Rattus norvegicus [2]) | ED50 (Rattus norvegicus [3])
17 | 2 nM | – | O=C(c1ccc(Cl)c(Cl)c1)N1CCC(CNCc2cccc(-c3cnco3)n2)CC1 | – | –
18 | 162 nM | 6.92 nM | N#CC1(CNCc2cccc(-n3cccn3)n2)CCN(C(=O)c2ccc(Cl)c(Cl)c2)CC1 | – | –
19 | 3.72 nM | – | Cc1ccc(CNCC2(F)CCN(C(=O)c3ccc(F)c(Cl)c3)CC2)nc1N(C)C | 0.04 mg/kg | 0.08 mg/kg
20 | 20.4 nM | – | CN(C)c1cccc(CNCC2CCN(C(=O)c3ccc(Cl)c(Cl)c3)CC2)n1 | – | –
21 | 39.8 nM | 1.62 nM | O=C(c1ccc(Cl)c(Cl)c1)N1CCC(O)(CNCc2cccc(-n3cccn3)n2)CC1 | – | –
22 | – | 35.5 nM | CC(C)c1ccc(CNCC2(F)CCN(C(=O)c3ccc(F)c(Cl)c3)CC2)nc1 | – | –
23 | – | – | Cc1ccc(CNCC2(F)CCN(C(=O)c3ccc(F)c(Cl)c3)CC2)nc1 [BEFIRADOL] | 0.08 mg/kg | 0.11 mg/kg
24 | 47.9 nM | 0.468 nM | Cc1ccc(N(C)C)nc1CNCC1(F)CCN(C(=O)c2ccc(F)c(Cl)c2)CC1 | 0.63 mg/kg | 1.3 mg/kg
25 | 3.02 nM | – | O=C(c1ccc(Cl)c(Cl)c1)N1CCC(CNCc2cccc(-c3cc[nH]n3)n2)CC1 | – | –
26 | 21.9 nM | – | CNc1cccc(CNCC2CCN(C(=O)c3ccc(Cl)c(Cl)c3)CC2)n1 | – | –
27 | 309 nM | 9.12 nM | O=C(c1ccc(Cl)c(Cl)c1)N1CCC(CF)(CNCc2cccc(-n3cccn3)n2)CC1 | – | –
28 | 28.8 nM | 1.38 nM | CCN(CC)c1nc(CNCC2(F)CCN(C(=O)c3ccc(F)c(Cl)c3)CC2)ccc1C | 0.32 mg/kg | 0.11 mg/kg
29 | 0.724 nM | – | O=C(c1ccc(F)c(Cl)c1)N1CCC(F)(CNCc2cccc(-c3cc[nH]n3)n2)CC1 | 0.32 mg/kg | 0.32 mg/kg
30 | 12.6 nM | – | CNc1cccc(CNCC2(F)CCN(C(=O)c3ccc(F)c(Cl)c3)CC2)n1 | 0.11 mg/kg | 0.32 mg/kg
31 | 20.9 nM | – | Cc1ccc(CNCC2(F)CCN(C(=O)c3ccc(Cl)c(Cl)c3)CC2)nc1 | – | 0.62 mg/kg
